Data reported in ChEMBL document CHEMBL1133511, “Contribution of the adenine base to the activity of adenophostin A investigated using a base replacement strategy” (J Med Chem, 2000).

Assays:
[1] = species on record: Rattus norvegicus; assay: Tested for concentration of ligand causing half maximal response of Calcium ion release from permeabilised hepatocytes; type: functional; conditions: Hepatocyte
Outline: (§1)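 Permeabilized rat hepatocytes loaded to steady state with 45Ca2+ (5 min, 37 °C) in cytosol-like medium (140 mM KCl, 20 mM NaCl, 2 mM MgCl2, 1 mM EGTA, 300 µM CaCl2, 20 mM Pipes, pH 7.0) with 1.5 mM ATP, creatine phosphate/kinase, 10 µM FCCP; 1.25 µM thapsigargin added, 30 s later agonist for 60 s; store 45Ca2+ by rapid filtration. Four-parameter logistic fit; means ± SEM, 6-15 experiments.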

[2] = Tested for equilibrium competition binding to InsP3 receptor in hepatic membranes using 1.3-1.8 nM [3H]Ins(1,4,5)P3 as the radioligand.; type: functional, cell membranes, Rattus norvegicus, Liver, Membrane
Outline: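 Rat liver membranes (perfused, homogenized, Percoll-purified), 0.1 mg protein/tube in 50 mM Tris, 1 mM EDTA, pH 8.3, incubated 5 min at 4 °C with [3H]Ins(1,4,5)P3 plus competing ligand; bound separated by centrifugation (20000g, 5 min), counted by scintillation. Kd and Hill coefficient from equilibrium competition; means ± SEM of 4 independent experiments.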

[3] = species on record: Rattus norvegicus; assay: Tested for percentage of intracellular calcium ion stores released in rat hepatocytes; type: functional, Hepatocyte; outline: as §1

Row | Ki [2] [nM] | Compound | EC50 [1] [nM] | Max response [3] [%]
1 | 0.45 | Nc1ncnc2c1ncn2[C@@H]1O[C@H](CO)[C@@H](O[C@H]2O[C@@H](CO)[C@@H](OP(=O)(O)O)[C@H](OP(=O)(O)O)[C@@H]2O)[C@H]1OP(=O)(O)O | 14 | 51
2 | 2.19 | O=P(O)(O)O[C@@H]1[C@H](O)[C@@H](O[C@H]2[C@@H](OP(=O)(O)O)[C@H](n3ccnc3)O[C@@H]2CO)O[C@@H](CO)[C@H]1OP(=O)(O)O | 108 | 57
3 | 2.72 | O=P(O)(O)O[C@@H]1[C@H](O)[C@@H](O)[C@@H](OP(=O)(O)O)[C@H](OP(=O)(O)O)[C@@H]1O | 119 | 55
4 | 0.8 | O=P(O)(O)O[C@@H]1[C@H](O)[C@@H](O[C@H]2[C@@H](OP(=O)(O)O)[C@H](n3cnc4cncnc43)O[C@@H]2CO)O[C@@H](CO)[C@H]1OP(=O)(O)O [PURINOPHOSTIN] | 18 | 52
